Our source for the Activity and EC50 values is ChEMBL document CHEMBL2321794, “Evaluation of difluoromethyl ketones as agonists of the γ-aminobutyric acid type B (GABAB) receptor” (J Med Chem, 2013).

The test system of one data set is HEK293. Briefly: Cytotoxicity against HEK293 cells expressing human GABA-B B1/B2 receptor gene after 3 hrs by MTS assay. Type of data set: cell-based. The note with it: hek293, 3 h. In a few lines: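 MTS viability in HEK293 cells stably expressing human GABA-B1/B2 with Cre-luc reporter: about 65000 cells/well plated overnight, treated 3 h at 37 °C, 5% CO2 in Optimem, in triplicate. CellTiter Aqueous One reagent then added for 1.5 h; absorbance read at 490 nm.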
On the technique in general: Tetrazolium assays rely on reduction of a dye to a coloured formazan, in cell work by metabolically active cells.

Data set [1] has as its target GABA-A receptor; alpha-1/beta-2/gamma-2 (Rattus norvegicus, UniProt P18508+P62813+P63138). Briefly: Agonist activity at rat GABA-A alpha1beta2gamma2 receptor expressed in human TSA201 cells by whole cell voltage-clamp method. Format: cell-based. A digest of the protocol: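 Whole-cell voltage clamp at rt, holding potential −60 mV, in tsA201 cells transiently transfected (calcium phosphate) with rat α1, β2, γ2s subunits plus GFP (1:1:5:1); recorded the day after replating. Compounds applied at 100 μM via gap-free protocol; currents compared with response to 100 μM GABA. Intracellular NMDG-Cl/CsCl pH 7.2; extracellular NaCl/HEPES pH 7.4; 1 kHz filtering and sampling.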

In data set [2] the test system is Mus musculus. Briefly: Anxiolytic activity in high alcohol preferring-2 mouse assessed as reduction of startle response under light and noise condition at 12.5 mg/kg, ip treated 25 mins prior to test. More on the design: dose 12.5 mg/kg. Format: functional, organism-based. A digest of the protocol:
(§1)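 Experimentally naive HAP2 mice (16 male, 16 female, 316–332 days old). Given ip at 10 mL/kg in 10% DMSO/45% (w/v) 2-hydroxypropyl-β-cyclodextrin in distilled water, 25 min before the test. Conditioning 24 h prior: 40 trials of 30 s, 7 W light paired with 0.5 s, 0.8 mA foot shock at 2 min intervals. Startle force in grams excluding body weight, 70–71 dB background, sexes pooled.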

Data set [3] has as its system Mus musculus. In words: Anxiolytic activity in high alcohol preferring-2 mouse assessed as reduction of startle response under noise alone condition at 12.5 mg/kg, ip treated 25 mins prior to test. Format: functional, organism-based. More on the design: dose 12.5 mg/kg. In a few lines: as §1
For data set [4], the system named is Mus musculus. Briefly: Anxiolytic activity in high alcohol preferring-2 mouse assessed as reduction of startle response under light and noise condition at 36 mg/kg, ip treated 25 mins prior to test. Type of data set: functional, organism-based. More on the design: dose 36 mg/kg. In a few lines:
(§2)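 HAP2 mice, experimentally naive (16 male, 16 female, 316–332 days old), given compound ip at 10 mL/kg in 10% DMSO/45% (w/v) 2-hydroxypropyl-β-cyclodextrin in water, 25 min before test. Conditioning: 40 trials of 30 s light paired with 0.5 s, 0.8 mA foot shock; test 24 h later. Startle force in grams on noise-alone and light + noise trials, 70–71 dB background; sexes pooled.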

The subject of data set [5] is Mus musculus. In words: Anxiolytic activity in high alcohol preferring-2 mouse assessed as reduction of startle response under noise alone condition at 36 mg/kg, ip treated 25 mins prior to test. Format: functional, organism-based. More on the design: dose 36 mg/kg. In a few lines: as §2
Data set [6] addresses T1, GABA-A receptor; alpha-1/beta-2/gamma-2 (Rattus norvegicus) (UniProt P18508+P62813+P63138). Briefly: Agonist activity at rat GABA-Aalpha1beta2gamma2 activity expressed in human TSA201 cells assessed as potentiation of 100 uM GABA-induced current amplitude at 100 uM by whole cell voltage-clamp method. Format: cell-based. In a few lines:
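Same whole-cell clamp setup (rat α1β2γ2s in tsA201, −60 mV, rt): 100 μM GABA, near-saturating, co-applied with 100 μM compound versus GABA alone; normalized current amplitude, mean ± SE, N = 5.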

For data set [7], the target named is T1, GABA-A receptor; alpha-1/beta-2/gamma-2 (Rattus norvegicus). In words: Agonist activity at rat GABA-Aalpha1beta2gamma2 activity expressed in human TSA201 cells assessed as potentiation of 1 uM GABA-induced current amplitude at 100 uM by whole cell voltage-clamp method. Type of data set: cell-based. A digest of the protocol: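 Modulation test on tsA201 cells expressing rat α1β2γ2s GABA-A receptor under whole-cell voltage clamp at −60 mV, rt: 1 μM GABA applied alone or simultaneously with 100 μM compound; current amplitude normalized, mean ± SE, N = 5 cells.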

The test system of data set [8] is Mus musculus. Briefly: Anxiolytic activity in high alcohol preferring-2 mouse assessed as reduction of startle response under light and noise condition at 7.5 mg/kg, ip treated 25 mins prior to test. Type of data set: functional. The note with it: route intraperitoneal. A digest of the protocol:
(§3)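 Male and female HAP2 mice (7 of each, 133–142 days old) with prior startle testing, prepulse testing and vehicle or drug injections, followed by a 15-day washout and counterbalancing. Dosed ip (10 mL/kg, distilled water vehicle) 25 min before the test session. Light (30 s, 7 W) was paired with foot shock (0.5 s, 0.8 mA; 40 trials) 24 h earlier. Startle force in grams, sexes pooled, mean ± SEM.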

For data set [9], the system named is Mus musculus. In words: Anxiolytic activity in high alcohol preferring-2 mouse assessed as reduction of startle response under noise alone condition at 7.5 mg/kg, ip treated 25 mins prior to test. The note with it: route intraperitoneal. Format: functional. A digest of the protocol: as §3
A further data set has as its target GABA-B receptor (Homo sapiens, UniProt O75899+Q9UBS5). Briefly: Agonist activity at human GABA-B B1/B2 receptor expressed in HEK293 cells assessed as inhibition of forskolin-stimulated cAMP accumulation after 3 hrs by luciferase reporter gene assay. Type of data set: functional, cell-based. Background: Cyclic AMP is a second messenger, typically raised through Gs and lowered through Gi signalling.

Active and inactive are the calls of the source. The calls are words filed in the database; no cut-off is given here.

Sequence of GABA-B receptor (Q9UBS5 whole entry): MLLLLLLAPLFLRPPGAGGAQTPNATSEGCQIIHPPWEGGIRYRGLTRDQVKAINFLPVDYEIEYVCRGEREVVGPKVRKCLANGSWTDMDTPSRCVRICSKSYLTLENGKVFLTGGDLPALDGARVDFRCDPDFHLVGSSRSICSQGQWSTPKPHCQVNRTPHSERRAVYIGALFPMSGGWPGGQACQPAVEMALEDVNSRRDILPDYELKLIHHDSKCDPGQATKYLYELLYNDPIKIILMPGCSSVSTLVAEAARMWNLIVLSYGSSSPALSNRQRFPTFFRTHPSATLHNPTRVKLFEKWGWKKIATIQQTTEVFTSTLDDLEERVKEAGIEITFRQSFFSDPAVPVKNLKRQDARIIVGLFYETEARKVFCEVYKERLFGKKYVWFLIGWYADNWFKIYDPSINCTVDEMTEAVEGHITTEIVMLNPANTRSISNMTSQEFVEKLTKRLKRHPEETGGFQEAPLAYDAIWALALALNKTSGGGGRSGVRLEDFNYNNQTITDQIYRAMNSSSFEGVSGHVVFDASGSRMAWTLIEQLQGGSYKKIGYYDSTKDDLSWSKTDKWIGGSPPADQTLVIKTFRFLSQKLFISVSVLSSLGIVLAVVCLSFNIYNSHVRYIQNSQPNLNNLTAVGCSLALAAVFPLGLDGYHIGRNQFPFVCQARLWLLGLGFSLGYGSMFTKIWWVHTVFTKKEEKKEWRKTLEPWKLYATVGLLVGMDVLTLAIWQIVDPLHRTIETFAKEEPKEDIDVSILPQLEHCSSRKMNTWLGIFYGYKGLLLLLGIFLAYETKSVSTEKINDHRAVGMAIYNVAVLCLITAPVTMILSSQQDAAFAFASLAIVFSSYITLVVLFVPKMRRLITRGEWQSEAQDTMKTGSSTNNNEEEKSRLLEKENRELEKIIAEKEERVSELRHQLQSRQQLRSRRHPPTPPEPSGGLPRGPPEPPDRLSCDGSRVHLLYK
Sequence of GABA-B receptor (O75899 whole entry): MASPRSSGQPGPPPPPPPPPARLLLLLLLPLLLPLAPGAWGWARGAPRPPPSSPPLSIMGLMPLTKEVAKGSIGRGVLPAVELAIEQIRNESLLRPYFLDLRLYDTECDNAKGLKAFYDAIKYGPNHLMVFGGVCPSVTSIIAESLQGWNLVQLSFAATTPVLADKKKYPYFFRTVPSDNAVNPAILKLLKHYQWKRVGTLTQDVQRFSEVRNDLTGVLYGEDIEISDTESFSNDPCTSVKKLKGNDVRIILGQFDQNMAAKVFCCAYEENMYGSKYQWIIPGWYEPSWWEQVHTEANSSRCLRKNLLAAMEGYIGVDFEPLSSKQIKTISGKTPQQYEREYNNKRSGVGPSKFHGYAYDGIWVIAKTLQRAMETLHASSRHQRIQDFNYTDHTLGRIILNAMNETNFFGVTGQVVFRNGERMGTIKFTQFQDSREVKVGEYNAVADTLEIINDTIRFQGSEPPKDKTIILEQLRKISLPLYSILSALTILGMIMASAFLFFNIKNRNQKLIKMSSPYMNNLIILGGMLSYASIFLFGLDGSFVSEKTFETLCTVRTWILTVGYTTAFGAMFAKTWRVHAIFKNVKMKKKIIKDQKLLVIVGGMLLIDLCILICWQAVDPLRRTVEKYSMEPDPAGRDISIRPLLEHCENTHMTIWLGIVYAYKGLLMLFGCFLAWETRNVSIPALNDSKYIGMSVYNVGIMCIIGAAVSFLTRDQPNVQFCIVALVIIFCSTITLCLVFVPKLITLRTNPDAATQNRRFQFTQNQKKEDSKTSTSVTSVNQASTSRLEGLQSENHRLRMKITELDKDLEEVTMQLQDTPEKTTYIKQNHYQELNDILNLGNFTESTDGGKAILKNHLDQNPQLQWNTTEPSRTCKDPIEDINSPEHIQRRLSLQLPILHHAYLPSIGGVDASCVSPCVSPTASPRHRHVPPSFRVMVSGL
Sequence of GABA-A receptor; alpha-1/beta-2/gamma-2 (P18508 whole entry): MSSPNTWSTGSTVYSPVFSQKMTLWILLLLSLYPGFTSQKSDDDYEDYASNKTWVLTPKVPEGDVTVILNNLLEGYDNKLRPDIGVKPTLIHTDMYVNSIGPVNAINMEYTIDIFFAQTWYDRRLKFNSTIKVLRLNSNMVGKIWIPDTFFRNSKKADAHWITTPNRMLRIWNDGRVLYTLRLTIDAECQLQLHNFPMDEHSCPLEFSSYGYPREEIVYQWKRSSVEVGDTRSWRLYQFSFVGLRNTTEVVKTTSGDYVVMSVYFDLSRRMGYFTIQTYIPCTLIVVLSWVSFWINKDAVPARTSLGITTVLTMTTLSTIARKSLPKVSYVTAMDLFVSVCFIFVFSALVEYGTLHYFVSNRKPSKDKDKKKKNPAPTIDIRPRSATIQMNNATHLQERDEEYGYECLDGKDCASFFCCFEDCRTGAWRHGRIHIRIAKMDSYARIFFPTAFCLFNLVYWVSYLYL
Sequence of GABA-A receptor; alpha-1/beta-2/gamma-2 (P62813 whole entry): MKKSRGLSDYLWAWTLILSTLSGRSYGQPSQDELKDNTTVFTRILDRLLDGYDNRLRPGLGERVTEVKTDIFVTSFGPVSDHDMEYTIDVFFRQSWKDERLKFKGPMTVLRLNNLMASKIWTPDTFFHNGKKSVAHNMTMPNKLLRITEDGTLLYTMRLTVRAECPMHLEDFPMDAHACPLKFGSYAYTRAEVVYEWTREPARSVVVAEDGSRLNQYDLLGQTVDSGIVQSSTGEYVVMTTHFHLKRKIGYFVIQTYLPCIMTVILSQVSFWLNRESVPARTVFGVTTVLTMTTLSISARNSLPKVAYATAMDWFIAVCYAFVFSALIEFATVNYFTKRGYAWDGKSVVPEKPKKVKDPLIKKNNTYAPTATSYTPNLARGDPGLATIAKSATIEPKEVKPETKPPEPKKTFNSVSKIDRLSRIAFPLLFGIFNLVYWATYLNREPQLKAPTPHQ
Sequence of GABA-A receptor; alpha-1/beta-2/gamma-2 (P63138 whole entry): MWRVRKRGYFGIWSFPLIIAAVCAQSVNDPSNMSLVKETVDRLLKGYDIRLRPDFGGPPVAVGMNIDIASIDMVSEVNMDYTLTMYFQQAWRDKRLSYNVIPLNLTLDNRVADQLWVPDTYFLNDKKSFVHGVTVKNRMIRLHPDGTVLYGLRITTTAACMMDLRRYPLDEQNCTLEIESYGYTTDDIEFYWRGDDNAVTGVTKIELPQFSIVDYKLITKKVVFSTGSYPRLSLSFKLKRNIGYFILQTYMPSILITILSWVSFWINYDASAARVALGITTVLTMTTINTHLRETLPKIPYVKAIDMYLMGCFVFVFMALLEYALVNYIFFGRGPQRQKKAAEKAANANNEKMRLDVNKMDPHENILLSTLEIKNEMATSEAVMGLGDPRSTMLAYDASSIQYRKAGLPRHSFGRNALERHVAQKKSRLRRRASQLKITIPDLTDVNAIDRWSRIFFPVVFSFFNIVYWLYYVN

In the case of `CC(=O)c1ccc(C(O)C(F)(F)C(=O)C23CC4CC(CC(C4)C2)C3)cc1` (stereo unspecified), the Activity entry in the data set on HEK293 is on record as “Non-toxic”.

The term EC50 denotes the concentration at which the effect is half-maximal. `C/C=C/C=C/C(O)C(F)(F)C(=O)c1ccc2ccccc2c1` (racemic) had an EC50 in data set [1] of over 100 µM. With `CC(C)(C)c1cc(C(C)(C)C)c2c(c1)C(O)(C(F)(F)F)C(=O)O2` (racemic), the outcome with Mus musculus [2] and with Mus musculus [3] was Active. In data set [1], this molecule yielded an EC50 of over 100 µM. For `CC(=O)c1ccc(C(O)C(F)(F)C(=O)C23CC4CC(CC(C4)C2)C3)cc1` (racemic) [listing 1 of 2 here], the result in the data set on Mus musculus [4] and with Mus musculus [5] was Active. Moreover, the outcome in data set [6] and in [7] was inactive. Take `O=C(c1ccc2ccccc2c1)C(F)(F)C(O)C1CCCCC1` (racemic): in data set [1], the EC50 was over 100 µM. For `NCC(CC(=O)O)c1ccc(Cl)cc1` (racemic) [BACLOFEN], the values for the Activity in the data set with Mus musculus [8] and in the data set on Mus musculus [9] were 26.3 g and 8.1 g, respectively. The molecule also yielded an EC50 in [1] of over 100 µM. The molecule `CCC/C=C/C(O)C(F)(F)C(=O)c1ccc2ccccc2c1` (racemic) gave an EC50 in [1] of over 100 µM.

Take `O=C(C12CC3CC(CC(C3)C1)C2)C(F)(F)C(O)/C=C/c1ccccc1` (racemic): the EC50 in data set [1] is over 100 µM; on GABA-B receptor, 40 µM. Take `C/C=C/C=C/C(O)C(F)(F)C(=O)/C=C/CCCC` (racemic): the EC50 on GABA-B receptor is over 100 µM. For the molecule `CC1(C)C2CCC(C(O)C(F)(F)C(=O)c3ccc4c(c3)OCO4)C1C2` (racemic), the Activity entry in the data set on HEK293 is on record as “Toxic”.

With `CC(=O)c1ccc(C(O)CC(=O)C23CC4CC(CC(C4)C2)C3)cc1` (racemic), the EC50 on GABA-B receptor is over 100 µM. Regarding `COc1ccc(C(O)C(F)(F)C(=O)c2ccc3ccccc3c2)cc1` (racemic), in data set [1], the EC50 was over 100 µM.

Molecule `CC(=O)c1ccc(C(O)C(F)(F)C(=O)C23CC4CC(CC(C4)C2)C3)cc1` (racemic) [listing 2 of 2 here] yielded a concentration giving a half-maximal response (EC50) in data set [1] of over 100 µM.
